From ChEMBL document CHEMBL2321876
In brackets after ≈: the same amount, converted by molar mass. Activity calls are given as the source filed them. No rule for the calls is given here.

Columns and labels:
[1] = tested on: Mycobacterium tuberculosis; assay: Bacteriostatic activity against Mycobacterium tuberculosis H37Rv using iron-deficient GAST media after 10 to 14 days by broth microdilution assay; format: functional
Procedure, shortened: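 Broth microdilution in iron-deficient GAST, in quadruplicate, with compounds from DMSO stocks and DMSO-matched control wells. Isoniazid served as positive control. Initial density 10⁴–10⁵ cells/assay, 100 μL/well, 37 °C. Growth was read as OD at 620 nm at 10–14 days, when untreated controls reached OD₆₂₀ 0.2–0.3.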

Acinetobacter baumannii [2] = assay: Antibacterial activity against Acinetobacter baumannii ATCC 19606 using iron-deficient M9 minimal media after 15 hrs by broth microdilution assay; format: functional, organism-based; settings: ATCC 19606 = CIP 70.34 = JCM 6841
Procedure, shortened: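 ATCC 19606 grown overnight at 30 °C on LB agar, washed twice and resuspended in M9 minimal medium with 0.2% casamino acids and 200 μM dipyridyl. Inoculated at A600 0.0003 in this medium plus 1 μM FeCl3. Inhibitors from DMSO at 100 μM final, in triplicate. Tetracycline (100 ng/mL) and 1% DMSO as controls. Incubated at 30 °C; A600 read at 15 h.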

Acinetobacter baumannii [3] = assay: Antibacterial activity against Acinetobacter baumannii ATCC 19606 using iron-replete M9 minimal media after 15 hrs by broth microdilution assay; format: functional, organism-based; settings: ATCC 19606 = CIP 70.34 = JCM 6841
Procedure, shortened: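 ATCC 19606 grown overnight at 30 °C on LB agar, washed twice in dipyridyl-containing M9/casamino acids medium, then diluted to A600 0.0003 in M9 minimal medium with 0.2% casamino acids plus 200 μM FeCl3. Inhibitors from DMSO at 100 μM final, in triplicate. Controls were tetracycline (100 ng/mL) and 1% DMSO. Incubated at 30 °C, A600 measured at 15 h.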

[4] = tested on: Mycobacterium tuberculosis; assay: Bacteriostatic activity against Mycobacterium tuberculosis H37Rv using iron-replete GAST media after 10 to 14 days by broth microdilution assay; format: functional
Procedure, shortened: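 Broth microdilution in GAST supplemented with 200 μM FeCl₃, in quadruplicate, with compounds from DMSO stocks and DMSO-matched controls. Isoniazid served as positive control. Inoculum 10⁴–10⁵ cells/assay, 100 μL/well, 37 °C. OD₆₂₀ was read at 10–14 days, when untreated controls reached 0.2–0.3.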

[5] = Displacement of Fl-Sal-AMS from Mycobacterium tuberculosis MbtA expressed in Escherichia coli after 30 mins by fluorescence polarization assay
[6] = Displacement of Fl-Sal-AMS from Acinetobacter baumanni BasE expressed in Escherichia coli after 30 mins by fluorescence polarization assay; set-up: species or system Acinetobacter baumannii; settings: read-out: Kd
[7] = Selectivity ratio of Kd for Mycobacterium tuberculosis MbtA to Kd for Acinetobacter baumanni BasE

Row | SMILES | MIC99 [1] [µM] | Activity (Acinetobacter baumannii [2]) | Activity (Acinetobacter baumannii [3]) | MIC99 [4] [µM] | Kd [5] [nM] | Kd [6] [nM] | Selectivity ratio [7]
1 | O=C(c1ccccc1)c1ccc(-c2cc(C(=O)O)c3cnn(Cc4ccncc4)c3n2)cc1 | > 125 | inactive | inactive | > 125 | – | – | –
2 | CCOC(=O)c1cc(-c2ccc(Cl)s2)nc2c1cnn2Cc1ccncc1 | 25 (≈ 9.97 µg/mL) | – | – | 25 (≈ 9.97 µg/mL) | – | – | –
3 | CCOC(=O)c1cc(-c2ccc(Oc3ccccc3)cc2)nc2c1cnn2Cc1ccncc1 | 50 (≈ 22.5 µg/mL) | – | – | 100 (≈ 45 µg/mL) | – | – | –
4 | O=C(O)c1cc(-c2ccccc2)nc2c1cnn2Cc1ccncc1 | > 125 | inactive | inactive | > 125 | – | – | –
5 | O=C(O)c1cc(-c2ccc(Oc3ccccc3)cc2)nc2c1cnn2Cc1ccncc1 | 25 (≈ 10.6 µg/mL) | inactive | inactive | 25 (≈ 10.6 µg/mL) | – | – | –
6 | CCOC(=O)c1cc(-c2ccccc2)nc2c1cnn2Cc1ccncc1 | > 125 | inactive | inactive | 125 (≈ 44.8 µg/mL) | > 100000 | 2160 | –
7 | CCCCCCCCCCCCOc1ccc(-c2cc(C(=O)O)c3cnn(Cc4ccncc4)c3n2)cc1 | – | inactive | inactive | – | > 50000 | 28400 | –
8 | O=C(O)c1cc(-c2ccccc2)cc2nn(Cc3ccncc3)cc12 | – | inactive | inactive | – | 58000 | 66400 | –
9 | CC(=O)Nc1ccc(-c2cc(C(=O)O)c3cnn(Cc4ccncc4)c3n2)cc1 | – | inactive | inactive | – | 4200 | 747 | –
10 | O=C(O)c1cc(-c2ccc(Cl)s2)nc2c1cnn2Cc1ccncc1 | 50 (≈ 18.5 µg/mL) | inactive | inactive | 50 (≈ 18.5 µg/mL) | – | – | –
11 | COc1ccc(-c2cc(C(=O)O)c3cnn(Cc4ccncc4)c3n2)cc1 | – | inactive | inactive | – | 3230 | 78.2 | –
12 | Cc1ccccc1-c1cc(C(=O)O)c2cnn(Cc3ccncc3)c2n1 | – | inactive | inactive | – | > 100000 | 2150 | –
13 | O=C(O)c1cc(-c2cccc(-c3ccccc3)c2)nc2c1cnn2Cc1ccncc1 | – | inactive | inactive | – | 3600 | 164 | –
14 | CNC(=O)c1cc(-c2ccccc2)nc2c1cnn2Cc1ccncc1 | – | inactive | inactive | – | > 50000 | 420 | –
15 | O=C(O)c1cc(-c2cccnc2)nc2c1cnn2Cc1ccncc1 | – | inactive | inactive | – | 16800 | 132 | –
16 | CCOC(=O)c1cc(-c2ccc(C(=O)c3ccccc3)cc2)nc2c1cnn2Cc1ccncc1 | > 125 | – | – | > 125 | – | – | –

Row | SMILES | MIC99 [1] [µM] | Activity (Acinetobacter baumannii [2]) | Activity (Acinetobacter baumannii [3]) | MIC99 [4] [µM] | Kd [5] [nM] | Kd [6] [nM] | Selectivity ratio [7]
17 | CC(C)NC(=O)c1cc(-c2ccccc2)nc2c1cnn2Cc1ccncc1 | – | inactive | inactive | – | > 100000 | 164 | –
18 | O=C(O)c1cc(-c2ccccc2)nc2c1cnn2Cc1ccc(O)cc1 | – | inactive | inactive | – | > 100000 | 556 | –
19 | O=C(NC1CC1)c1cc(-c2ccccc2)nc2c1cnn2Cc1ccncc1 | – | inactive | inactive | – | > 100000 | 150 | –
20 | O=C(O)c1cc(/C=C/c2ccccc2)nc2c1cnn2Cc1ccncc1 | – | inactive | inactive | – | 5100 | 280 | –
21 | O=C(O)c1cc(-c2ccccc2)cc2c1ccn2Cc1ccncc1 | – | inactive | inactive | – | 161000 | 52200 | –
22 | OCc1cc(-c2ccccc2)nc2c1cnn2Cc1ccncc1 | – | inactive | inactive | – | 16800 | 102 | –
23 | O=C(O)c1cc(-c2cn[nH]c2)nc2c1cnn2Cc1ccncc1 | – | inactive | inactive | – | 27900 | 2300 | –
24 | NC(=O)c1ccc(-c2cc(C(=O)O)c3cnn(Cc4ccncc4)c3n2)cc1 | – | inactive | inactive | – | 1000 | 288 | –
25 | CCCCCCCCOc1ccc(-c2cc(C(=O)O)c3cnn(Cc4ccncc4)c3n2)cc1 | – | inactive | inactive | – | > 50000 | 191 | –
26 | O=C(O)c1cc(C#Cc2ccccc2)nc2c1cnn2Cc1ccncc1 | – | inactive | inactive | – | 3000 | 421 | –
27 | O=C(O)c1cc(-c2ccc(OCc3ccccc3)cc2)nc2c1cnn2Cc1ccncc1 | – | inactive | inactive | – | 5400 | 2.14 | 1000
28 | O=C(O)c1cc(-c2ccco2)nc2c1cnn2Cc1ccncc1 | – | inactive | inactive | – | 19500 | 342 | –
29 | O=C(O)c1cc(-c2ccccc2O)nc2c1cnn2Cc1ccncc1 | – | inactive | inactive | – | 6500 | 255 | –
30 | O=C(O)c1cc(NCc2ccccc2)nc2c1cnn2Cc1ccncc1 | – | inactive | inactive | – | 6020 | 2320 | –
31 | O=C(O)c1cc(-c2ccc(CO)cc2)nc2c1cnn2Cc1ccncc1 | – | inactive | inactive | – | 3700 | 247 | –
32 | O=C(O)c1cc(-c2ccc(O)cc2)nc2c1cnn2Cc1ccncc1 | – | inactive | inactive | – | 3700 | 8.85 | –
